Reference: ChEMBL document CHEMBL1123566, “Synthesis and cardiac electrophysiological activity of 2- and 3-[(substituted phenyl)alkyl]quinuclidines. Structure-activity relationships” (1987)
“And” between values parts separate entries of the source, which are not always exact repeats. Equal values may be shown once.

How the values were obtained:
[1] = organism: Canis familiaris; test: In vitro electrophysiological activity in canine cardiac occurred is 10 uM; format: functional, Canis lupus familiaris, Heart
[2] = organism: Canis familiaris; test: In vitro electrophysiological evaluation in canine cardiac Purkinje fibres reported as % change for action potential duration at a concentration of 10 uM; format: functional, Canis lupus familiaris, Purkinje fiber
In short: (§1)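 Canine cardiac Purkinje fibres, intracellular microelectrode recording, paced at a basic cycle length of 1 s. APD95 and Vmax read simultaneously. Compound: 10 mM stock in deionized water, diluted into Tyrode's solution, tested over the stated concentration range. Each fibre used once as its own control. Result is % change from control, given at 10 µM or as the maximum with its concentration. M = <10% decrease or an increase in Vmax.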

[3] = organism: Canis familiaris; test: In vitro electrophysiological evaluation in canine cardiac Purkinje fibres reported as percent change Vmax at 10 uM at concentration range of 0.1-100 uM; Minimal (<10% decrease or increase in V max).; format: functional, organism-based; conditions: Canis lupus familiaris, Purkinje fiber; in short: as §1
[4] = organism: Canis familiaris; test: In vitro electrophysiological evaluation in canine cardiac Purkinje fibres reported as % change for action potential duration at 10 uM at 1-100 uM concentration range; format: functional, Canis lupus familiaris, Purkinje fiber; in short: as §1
[5] = organism: Canis familiaris; test: In vitro electrophysiological evaluation in canine cardiac ventricular muscle reported as maximum % change for functional refractory period (FRP) at 0.1-10 uM concentration range; concentration at which it occurred is 10 uM; parameters: species or system Canis lupus familiaris, Muscle tissue
In short: (§2)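 Canine right ventricle and papillary muscle strips in oxygenated Tyrode's solution, fitted with stimulating and recording electrodes. The extra-stimulus conduction-interval method was adapted for in vitro use. FRP and CT were read from a conduction-interval curve before and after various compound concentrations, and expressed as percent change from control. Compounds were taken from 10 mM deionized-water stock into Tyrode's. Each strip was used once as its own control.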

[6] = organism: Canis familiaris; test: In vitro electrophysiological evaluation in canine cardiac ventricular muscle reported as maximum % change for conduction time(CT) at 0.1-10 uM concentration range; Minimal (<10% decrease or increase in CT).; format: functional, Canis lupus familiaris, Muscle tissue; in short: as §2
[7] = organism: Canis familiaris; test: In vitro electrophysiological evaluation in canine cardiac Purkinje fibres reported as percent change Vmax at 10 uM at concentration range of 1-100 uM; Minimal (<10% decrease or increase in V max).; format: functional; conditions: Canis lupus familiaris, Purkinje fiber; in short: as §1
[8] = organism: Canis familiaris; test: (§3) In vitro electrophysiological activity in canine cardiac occurred is 100 uM; format: functional, Canis lupus familiaris, Heart
[9] = organism: Canis familiaris; test: In vitro electrophysiological evaluation in canine cardiac ventricular muscle reported as % change for conduction time(CT) at 10 uM at 0.1-10 uM concentration range; Minimal (<10% decrease or increase in CT).; format: functional, Canis lupus familiaris, Muscle tissue
[10] = organism: Canis familiaris; test: In vitro electrophysiological evaluation in canine cardiac ventricular muscle reported as % change for the functional refractory period (FRP) at 10 uM at concentration range of 0.1-10 uM; parameters: species or system Canis lupus familiaris, Muscle tissue; in short: as §2
[11] = organism: Canis familiaris; test: In vitro electrophysiological evaluation in canine cardiac Purkinje fibres reported as maximum percent change Vmax concentration range of 0.1-100 uM; Minimal (<10% decrease or increase in V max).; format: functional; conditions: Canis lupus familiaris; Purkinje fiber; in short: as §1
[12] = organism: Canis familiaris; test: In vitro electrophysiological evaluation in canine cardiac ventricular muscle reported as maximum % change for conduction time(CT) at 0.1-100 uM concentration range; Minimal (<10% decrease or increase in CT).; format: functional, Canis lupus familiaris, Muscle tissue; in short: as §2
[13] = organism: Canis familiaris; test: In vitro electrophysiological evaluation in canine cardiac ventricular muscle reported as % change for conduction time(CT) at 10 uM at 0.1-100 uM concentration range; Minimal (<10% decrease or increase in CT).; format: functional, Canis lupus familiaris, Muscle tissue
[14] = organism: Canis familiaris; test: In vitro electrophysiological evaluation in canine cardiac occurred is 100 uM; format: functional; conditions: Canis lupus familiaris; Heart
[15] = organism: Canis familiaris; test: In vitro electrophysiological evaluation in canine cardiac ventricular muscle reported as maximum % change for functional refractory period (FRP) at 0.1-100 uM concentration range; concentration at which it occurred is 100 uM; parameters: species or system Canis lupus familiaris, Muscle tissue; in short: as §2
[16] = organism: Canis familiaris; test: as §3; format: functional, Canis lupus familiaris, Heart; remark: listed apart in the source
[17] = organism: Canis familiaris; test: In vitro electrophysiological evaluation in canine cardiac Purkinje fibres reported as maximum percent change Vmax concentration range of 1-100 uM; Minimal (<10% decrease or increase in V max).; format: functional; conditions: Canis lupus familiaris; Purkinje fiber; in short: as §1

For `CC(=O)C(CC1C(=O)C2CCN1CC2)C(=O)c1ccccc1.Cl` (stereo unspecified), the APD95 [1] was -6%, the APD95 [2] was -6% and the Vmax [3] was under 10%. It also gave an APD95 [4] of -5%, an FRP [5] of 20% and a CT [6] of under 10%. For the same compound, the Vmax [7] was under 10%, the APD95 [8] was -19% and the CT [9] was under 10%. It also gave an FRP [10] of 14% and a Vmax [11] of under 10%.
In the case of `CS(=O)(=O)Nc1cc(C(=O)CCC2C(=O)C3CCN2CC3)ccc1Cl.Cl` (stereo unspecified), the APD95 [2] is reported as -4%, the Vmax [3] is reported as under 10% and the APD95 [4] is reported as -3%. The CT [12] was under 10%, the CT [13] was under 10% and the Vmax [14] was -28%. For the same compound, the APD95 [8] was 17%, the FRP [15] was 21% and 32% and 15% and the APD95 [16] was 21%. It also gave a Vmax [17] of under 10%.
